Screening results as filed in PubChem BioAssay.
Many of the other results were omitted from the sample, so hits are more common in it than they were.
GASC1 inh = inhibitors of human demethylase GASC-1 KDM4C; Q9H3R0; GST-KDM4C 2-372, H3K9me3 peptide, LANCE TR-FRET; inhibition, % at 12.5 µM; 96,000 tested, 0.15% active; AID 720574;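 active = mean replicate inhibition above about 25%, with at least 55% of replicates also reaching it, limit read from the data, passing the limit was not always enough; inconclusive = only one of those two conditions met; inactive = neither condition met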
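Compound: one test concentration per compound; Material: GST-GASC-1 enzyme fragment 2-372; Amount: GASC-1 enzyme at 10 nM final in reaction; Also added: H3K9me3 peptide substrate, Fe(II), 2-oxoglutarate; Technique: LANCE TR-FRET; Times: 30 min demethylation and 1 h detection at room temperature.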
IDH1 mut inh = inhibitors of human IDH1 R132H. IDH1 R132H reductase, diaphorase/resazurin fluorescence, 60 min. inhibition, % at 10 µM. 70,000 tested, 0.18% active. AID 624101; in the data active = inhibition above about 34%; inconclusive = no clear call, values can overlap the other calls; inactive = below about 11%
Target sequence (O75874 whole entry R132H): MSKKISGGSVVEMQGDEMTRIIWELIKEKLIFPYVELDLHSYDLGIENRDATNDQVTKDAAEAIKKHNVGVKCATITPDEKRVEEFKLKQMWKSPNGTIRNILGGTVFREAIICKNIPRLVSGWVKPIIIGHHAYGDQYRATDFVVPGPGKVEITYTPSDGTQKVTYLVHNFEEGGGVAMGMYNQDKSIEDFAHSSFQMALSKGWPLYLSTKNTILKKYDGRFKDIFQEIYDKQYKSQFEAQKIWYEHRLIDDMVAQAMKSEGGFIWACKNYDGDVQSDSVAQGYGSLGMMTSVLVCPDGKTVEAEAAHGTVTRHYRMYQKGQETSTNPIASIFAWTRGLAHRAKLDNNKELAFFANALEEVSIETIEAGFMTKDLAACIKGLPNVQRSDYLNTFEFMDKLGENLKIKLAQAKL
T cruzi growth-1 = blocks T. cruzi growth in NIH3T3 culture; 77,000 tested, 5.9% active; AID 624255; inhibition, % at 8.34 µM; T. cruzi beta-gal in NIH3T3, GalScreen luminescence, 90 h;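 active = mean inhibition above about 93%, with at least 55% of replicates each passing it, limit read from the data, passing the limit was not always enough; inconclusive = only one of those two conditions holds; inactive = neither condition holds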
T cruzi growth-2 = inhibitors of T. cruzi proliferation | shares compounds with T cruzi growth-1 | T. cruzi beta-gal in NIH3T3, GalScreen luminescence, 90 h | inhibition, % at 8.35 µM | 5,600 tested, 72% active | AID 651739;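 active = mean replicate inhibition above about 95% and at least 55% of replicates individually reaching it, limit read from the data; inconclusive = only one of the two criteria is met; inactive = neither criterion is met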
T cruzi growth-3 = blocks T. cruzi growth in NIH3T3 host cells; shares compounds with T cruzi growth-1; T. cruzi beta-gal in NIH3T3, GalScreen luminescence, 90 h; inhibition, % at 2.09 µM; 5,600 tested, 21% active; AID 651740;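 active = mean inhibition above about 95%, with at least 55% of replicates also reaching it, limit read from the data; inconclusive = meets just one of the two conditions; inactive = meets neither condition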
NIH3T3 tox = NIH/3T3 (mouse) viability loss. 5,600 tested, 14% active. AID 651742. shares compounds with T cruzi growth-1. NIH/3T3 viability, CellTiter-Glo ATP luminescence, 90 h. cytotoxicity (signal decrease), % at 8.35 µM;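 active = mean signal decrease across replicates above about 35% based on untreated-well scatter, with enough replicates individually passing, limit read from the data; inconclusive = no rule stated though some were filed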
NIH3T3 tox 2 = kills mouse NIH/3T3 fibroblasts. shares compounds with T cruzi growth-1. NIH/3T3 viability, CellTiter-Glo ATP luminescence, 90 h. inhibition, % at 24.9 µM. 5,600 tested, 56% active. AID 651744;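 active = mean loss of cell viability signal at or above a set limit, and enough replicates individually reaching it; inconclusive = meets only the mean limit or only the replicate share; inactive = meets neither condition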
Hits are given with their value; n = inactive; u = inconclusive; x = not tested or not shown.

SMILES | GASC1 inh | IDH1 mut inh | T cruzi growth-1 | T cruzi growth-2 | T cruzi growth-3 | NIH3T3 tox | NIH3T3 tox 2
OC[C@@H]1[C@H](c2ccc(-c3cccnc3)cc2)[C@@H]2CN(Cc3ccccn3)CCCCN12 | n | x | n | x | x | x | x
C[C@@H]1CN([C@H](C)CO)C(=O)Cc2cc(NC(=O)CCCCCC(=O)Nc3ccccc3N)ccc2O[C@H]1CN(C)Cc1ccccc1 | n | n | n | x | x | x | x
C[C@H]1CN([C@@H](C)CO)C(=O)Cc2cc(NS(=O)(=O)c3ccc(Cl)cc3)ccc2O[C@@H]1CN(C)Cc1ccc(-c2ccccc2)cc1 | n | x | 99 | 105 | n | n | 107
O=C(c1cccc(F)c1)N1CCCCN2[C@@H](CO)[C@@H](c3ccc(/C=C/c4ccccc4)cc3)[C@@H]2C1 | n | x | 109 | 101 | n | 66 | 105
Cc1noc(C)c1S(=O)(=O)Nc1ccc2c(c1)C(=O)N([C@H](C)CO)C[C@@H](C)[C@@H](CN(C)S(=O)(=O)c1c(C)noc1C)OCCCC[C@H](C)O2 | n | x | n | x | x | x | x
C[C@@H]1CN([C@H](C)CO)C(=O)Cc2cc(NS(=O)(=O)c3ccc(F)cc3)ccc2O[C@@H]1CN(C)Cc1ccccc1 | n | n | n | x | x | x | x
C[C@@H]1CCCCO[C@@H](CN(C)C(=O)Nc2ccc3c(c2)OCO3)[C@@H](C)CN([C@@H](C)CO)C(=O)c2cc(NC(=O)CCCN(C)C)ccc2O1 | n | n | x | x | x | x | x
C[C@@H]1CCCCO[C@@H](CN(C)S(=O)(=O)c2ccccc2)[C@@H](C)CN([C@@H](C)CO)C(=O)c2cc(NC(=O)Nc3ccc(F)cc3)ccc2O1 | n | n | n | x | x | x | x
NC(=O)[C@]1(Cc2ccccc2)N=C(c2ccc(OCCCO)cc2)O[C@@H]1c1ccccc1 | x | n | x | x | x | x | x
Cc1ccc(S(=O)(=O)Nc2ccc3c(c2)C(=O)N([C@@H](C)CO)C[C@H](C)[C@@H](CN(C)Cc2ccc(Cl)c(Cl)c2)O3)cc1 | n | n | n | x | x | x | x
CO[C@@H]1CN(C)C(=O)c2cc(NC(=O)c3ccc(F)cc3)ccc2OC[C@H](C)N(C)C[C@H]1C | n | n | n | x | x | x | x
COCC(=O)Nc1ccc2c(c1)OC[C@@H](C)N(Cc1cc(F)ccc1F)C[C@@H](C)[C@H](OC)CN(C)C2=O | n | n | n | x | x | x | x
C[C@H]1CN([C@@H](C)CO)C(=O)c2cc(NS(C)(=O)=O)ccc2O[C@H]1CN(C)Cc1ccc(Oc2ccccc2)cc1 | n | n | n | x | x | x | x
C[C@H]1CN([C@@H](C)CO)S(=O)(=O)c2ccc(C#Cc3ccccc3)cc2O[C@H]1CN(C)C(=O)c1ccccn1 | x | n | n | x | x | x | x
C[C@@H]1CN([C@H](C)CO)C(=O)c2cc(NC(=O)Cc3ccccc3)ccc2O[C@@H](C)CCCCO[C@@H]1CN(C)Cc1ccc(C(=O)O)cc1 | n | n | n | x | x | x | x
COc1ccc(S(=O)(=O)Nc2ccc3c(c2)C(=O)N([C@H](C)CO)C[C@H](C)[C@H](CN(C)S(=O)(=O)c2ccccc2)OCCCC[C@H](C)O3)cc1 | n | n | x | x | x | x | x
COc1ccccc1-c1ccc([C@@H]2[C@H](C#N)N(C(=O)C3CC3)[C@H]2CO)cc1 | n | x | 102 | n | n | n | 47
Cc1noc(C)c1NC(=O)Nc1ccc2c(c1)C(=O)N([C@@H](C)CO)C[C@@H](C)[C@@H](CN(C)S(=O)(=O)c1cn(C)cn1)OCCCC[C@H](C)O2 | n | n | n | x | x | x | x
O=C(Nc1ccc2c(c1)[C@@H]1C[C@@H](CC(=O)N3CCCCC3)O[C@H](CO)[C@@H]1O2)NC1CCCC1 | n | n | n | x | x | x | x
C[C@H]1CN([C@@H](C)CO)S(=O)(=O)c2ccc(C#Cc3ccccn3)cc2O[C@@H]1CN(C)Cc1ccccc1 | n | n | n | x | x | x | x
Cc1ccc(-c2cnc3c(c2)C(=O)N([C@H](C)CO)C[C@@H](C)[C@H](CN(C)Cc2ccccc2F)O3)cc1 | n | n | n | x | x | x | x
O=C(c1cccc(F)c1)N1CCCCN2[C@H](C1)[C@@H](c1ccc(/C=C/c3ccccc3)cc1)[C@@H]2CO | n | x | 111 | n | n | 54 | 39
CC(=O)N1[C@H](C(=O)N2CCc3ccccc3C2)[C@@H](CO)[C@@H]2Cn3c(cccc3=O)[C@@H]21 | n | x | x | x | x | x | x
CCc1cnc(N2[C@H](C#N)[C@@H](c3ccccc3)[C@@H]2CO)s1 | n | x | n | x | x | x | x
O=C(C[C@@H]1CC[C@@H]2NC[C@H](O)COC[C@H]2O1)NC1Cc2ccccc2C1 | n | x | n | x | x | x | x
SMILES | GASC1 inh | IDH1 mut inh | T cruzi growth-1 | T cruzi growth-2 | T cruzi growth-3 | NIH3T3 tox | NIH3T3 tox 2
C[C@@H]1CN([C@@H](C)CO)C(=O)c2cc(NC(=O)CCCN(C)C)ccc2O[C@@H](C)CCCCO[C@H]1CN(C)C(=O)Nc1ccc2c(c1)OCO2 | n | n | n | x | x | x | x
COc1ccc(NC(=O)C2CCCN(S(=O)(=O)c3ccc(C)cc3)C2)cc1OC (configuration not stated) | x | n | x | x | x | x | x
COCC#Cc1ccc([C@@H]2[C@@H](CO)N3C(=O)CN(C(=O)C4CCCCC4)C[C@H]23)cc1 | n | x | x | x | x | x | x
CCCNC(=O)N1[C@H](C#N)[C@@H](c2ccc(-c3cccnc3)cc2)[C@@H]1CO | n | x | n | x | x | x | x
C[C@H]1CN([C@@H](C)CO)C(=O)c2cc(NS(=O)(=O)c3ccc(F)cc3)ccc2O[C@H]1CN(C)Cc1ccc(Cl)c(Cl)c1 | n | x | n | x | x | x | x
C[C@@H]1CN([C@@H](C)CO)C(=O)Cc2cc(NC(=O)C3CC3)ccc2O[C@H]1CN(C)Cc1ccc(-c2ccccc2)cc1 | n | n | 114 | 102 | n | n | 103
O=C(C1CCOCC1)N1CC[C@@H]2[C@H](CO)Nc3ccc(-c4ccc(F)cc4)cc3[C@@H]21 | n | x | u | 110 | n | n | n
C[C@@H]1CCCCO[C@H](CN(C)C(=O)C2CCCCC2)[C@H](C)CN([C@@H](C)CO)C(=O)c2cc(NS(C)(=O)=O)ccc2O1 | n | n | 100 | n | n | n | n
C[C@H]1CCCCO[C@@H](CN(C)C(=O)Nc2ccc3c(c2)OCO3)[C@@H](C)CN([C@@H](C)CO)C(=O)c2cc(NC(=O)NC3CCCCC3)ccc2O1 | n | x | 117.7 | 112.7 | n | n | n
C[C@H](CO)N1C[C@H](C)[C@H](CN(C)C(=O)Nc2cccc3ccccc23)Oc2ccc(NC(=O)Cc3ccccc3)cc2CC1=O | n | x | n | x | x | x | x
C[C@@H]1CN([C@@H](C)CO)S(=O)(=O)c2ccc(C#CC3CCCC3)cc2O[C@@H]1CN(C)C(=O)Nc1cc(F)ccc1F | n | n | x | x | x | x | x
C[C@H]1CN([C@@H](C)CO)S(=O)(=O)c2ccc(-c3cccc(F)c3)cc2O[C@H]1CN(C)S(C)(=O)=O | n | n | 138 | 102 | n | n | 52
C[C@@H]1CN([C@H](C)CO)C(=O)c2cc(NS(=O)(=O)c3cccs3)ccc2O[C@@H]1CN(C)Cc1ccc(-c2ccccc2)cc1 | n | n | 93.4 | n | n | n | n
O=C(C[C@@H]1CC[C@H](NC(=O)C2CCC2)[C@H](CO)O1)NCc1ccncc1 | n | n | x | x | x | x | x
